# Laboratory results from ChEMBL document CHEMBL1157562, “Piperazinyl glutamate pyridines as potent orally bioavailable P2Y12 antagonists for inhibition of platelet aggregation” (J Med Chem, 2010).
# Key:
# P2Y purinoceptor 12 = P2Y purinoceptor 12 (Homo sapiens, UniProt Q9H244); assay: Displacement of [33P]ADP from human recombinant P2Y12 receptor expressed in CHO cells; format: cell-based
# In short: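 Washed membranes from CHO cells expressing synthetic human P2Y12, incubated 1 h at room temperature with 0.2 nM 33P-MeSADP in 50 mM Tris/100 mM NaCl/1 mM EDTA. Compound was tested as a 7-point 3-fold series in triplicate. Nonspecific binding was defined with 300 nM 2-MeSADP, followed by filtration.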
# [1] = Antiplatelet aggregation activity against adenosine diphosphate-induced human platelet rich plasma assessed as inhibition of platelet aggregation by turbidimetric method; format: functional; conditions: Homo sapiens, Platelet, Plasma
# In short: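 Human PRP, prepared by two-step centrifugation and adjusted to 330 000 platelets/μL with PPP. Compound was preincubated 5 min at 37 °C in 0.5% DMSO, then 20 μM ADP was added. OD626 was read kinetically for 15 min at 37 °C with mixing between reads.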
# P2Y purinoceptor 12, sequence (Q9H244 whole entry): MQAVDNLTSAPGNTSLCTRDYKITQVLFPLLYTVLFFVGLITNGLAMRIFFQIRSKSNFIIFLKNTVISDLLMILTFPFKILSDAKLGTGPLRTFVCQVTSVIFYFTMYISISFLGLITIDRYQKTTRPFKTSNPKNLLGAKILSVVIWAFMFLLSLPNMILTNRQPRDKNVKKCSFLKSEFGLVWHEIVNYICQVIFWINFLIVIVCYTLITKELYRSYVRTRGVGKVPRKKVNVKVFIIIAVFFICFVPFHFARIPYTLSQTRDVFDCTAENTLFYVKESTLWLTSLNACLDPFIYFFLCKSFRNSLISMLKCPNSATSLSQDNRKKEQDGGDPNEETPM
Ki (P2Y purinoceptor 12) [µM],IC50 [1] [µM],Compound
3.1,> 100,CCCC(=O)N1CCN(C(=O)[C@H](CCC(=O)O)NC(=O)c2cccc(-c3ccccc3)n2)CC1
1.88,> 100,O=C(O)CC[C@H](NC(=O)c1cccc(-c2ccccc2)n1)C(=O)N1CCN(C(=O)c2ccccc2)CC1
0.288,80,CCNC(=O)N1CCN(C(=O)[C@H](CCC(=O)O)NC(=O)c2cccc(-c3ccccc3)n2)CC1
0.842,> 100,O=C(O)CC[C@H](NC(=O)c1cccc(-c2ccccc2)n1)C(=O)N1CCN(S(=O)(=O)c2ccccc2)CC1
> 3.59,> 100,CN(C)CC(=O)N1CCN(C(=O)[C@H](CCC(=O)O)NC(=O)c2cccc(-c3ccccc3)n2)CC1
> 3.59,> 100,CCC(=O)N1CCN(C(=O)[C@H](CCC(=O)O)NC(=O)c2cccc(-c3ccccc3)n2)CC1
,> 100,Cc1cccc(N2CCN(C(=O)[C@H](CCC(=O)O)NC(=O)c3cccc(-c4ccccc4)n3)CC2)c1
> 3.8,> 100,CC(C)CN1CCN(C(=O)[C@H](CCC(=O)O)NC(=O)c2cccc(-c3ccccc3)n2)CC1
,> 100,COC(=O)N1CCN(C(=O)[C@H](CCC(=O)O)NC(=O)c2cccc(-c3ccccc3)n2)CC1

# Second part, the compound before the results:
Compound,Ki (P2Y purinoceptor 12) [µM],IC50 [1] [µM]
CCOC(=O)N1CCN(C(=O)[C@H](CCC(=O)O)NC(=O)c2ccccn2)CC1,> 5.4,> 100
CCCCCNC(=O)N1CCN(C(=O)[C@H](CCC(=O)O)NC(=O)c2cccc(-c3ccccc3)n2)CC1,0.055,> 100
CCOC(=O)N1CCN(C(=O)CNC(=O)c2cccc(-c3ccccc3)n2)CC1,1.61,> 100
CCCCCOC(=O)N1CCN(C(=O)[C@H](CCC(=O)O)NC(=O)c2cc(N(C)CCOC)cc(-c3ccccc3)n2)CC1,0.0021,> 100
CCCCCOC(=O)N1CCN(C(=O)[C@H](CCC(=O)O)NC(=O)c2cc(NC(C)=O)cc(-c3ccccc3)n2)CC1,0.0062,> 10
Cc1cccc(N2CCN(C(=O)[C@H](CCC(=O)O)NC(=O)c3cc(-c4ccccc4)ccn3)CC2)c1,> 5.7,> 100
CCCCCN1CCN(C(=O)[C@H](CCC(=O)O)NC(=O)c2cccc(-c3ccccc3)n2)CC1,> 3.59,> 100
CCCCCCCCOC(=O)N1CCN(C(=O)[C@H](CCC(=O)O)NC(=O)c2cccc(-c3ccccc3)n2)CC1,,> 100
CCCCCOC(=O)N1CCN(C(=O)[C@H](CCC(=O)O)NC(=O)c2cc(NC(=O)COC)cc(-c3ccccc3)n2)CC1,0.025,> 10
CCCNC(=S)N1CCN(C(=O)[C@H](CCC(=O)O)NC(=O)c2cccc(-c3ccccc3)n2)CC1,0.042,81
O=C(O)CC[C@H](NC(=O)c1cccc(-c2ccccc2)n1)C(=O)N1CCN(C(=O)OCC2CCC2)CC1,0.028,> 100
O=C(O)CC[C@H](NC(=O)c1cccc(-c2ccccc2)n1)C(=O)N1CCN(C(=O)OC2CCCCC2)CC1,0.044,> 100
CCNC(=S)N1CCN(C(=O)[C@H](CCC(=O)O)NC(=O)c2cccc(-c3ccccc3)n2)CC1,0.009,39
CCOC(=O)N1CCN(C(=O)[C@H](CCC(=O)O)NC(=O)c2cc(N(C)C)cc(-c3ccccc3)n2)CC1,0.045,> 100
CCCCCCOC(=O)N1CCN(C(=O)[C@H](CCC(=O)O)NC(=O)c2cccc(-c3ccccc3)n2)CC1,,19
COCCOC(=O)N1CCN(C(=O)[C@H](CCC(=O)O)NC(=O)c2cccc(-c3ccccc3)n2)CC1,0.492,> 100
CCCCCOC(=O)N1CCN(C(=O)[C@H](CCC(=O)O)NC(=O)c2cccc(-c3ccccc3)n2)CC1,,15
CCCCCCCOC(=O)N1CCN(C(=O)[C@H](CCC(=O)O)NC(=O)c2cccc(-c3ccccc3)n2)CC1,,56
CCCCOC(=O)N1CCN(C(=O)[C@H](CCC(=O)O)NC(=O)c2cccc(-c3ccccc3)n2)CC1,,28
CCCOC(=O)N1CCN(C(=O)[C@H](CCC(=O)O)NC(=O)c2cccc(-c3ccccc3)n2)CC1,,62
